The test system of series [1] is Rattus norvegicus. Nature of the series: Antithrombotic activity in Wistar rat assessed as dry thrombus weight at 0.5 umol/kg, iv. The class given is functional. The procedure, abridged: (§1)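 Male Wistar rats (250–300 g) under ip pentobarbital sodium (80.0 mg/kg). Arteriovenous shunt: polyethylene tube holding a weighed 6 cm thread, filled with heparin sodium (50 IU/ml in NS), joins left jugular vein to right carotid artery. Heparin, then compound in NS (kept on ice), injected through the tube; blood flows 15 min. Thread weighed wet, then dry after 2 weeks in a desiccator.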

The test system of series [2] is Rattus norvegicus. Put plainly: Antithrombotic activity in Wistar rat assessed as wet thrombus weight at 0.5 nmol/kg, iv. The series is classed as functional. The procedure, abridged: as §1
The test system of series [3] is Rattus norvegicus. Nature of the series: Antithrombotic activity in Wistar rat assessed as wet thrombus weight at 0.5 umol/kg, iv. The class given is functional. The procedure, abridged:
as §1

Series [4] deals with Rattus norvegicus. Nature of the series: Antithrombotic activity in Wistar rat assessed as dry thrombus weight at 0.5 nmol/kg, iv. The class given is functional. The procedure, abridged:
as §1

Series [5] has as its system Rattus norvegicus. Put plainly: Antithrombotic activity in Wistar rat assessed as wet thrombus weight at 5 nmol/kg, iv. The class given is functional. The procedure, abridged:
as §1

Series [6] has as its system Rattus norvegicus. Nature of the series: Antithrombotic activity in Wistar rat assessed as dry thrombus weight at 5 nmol/kg, iv. The class given is functional. The procedure, abridged:
as §1

A short description of series [7]: HPLC retention, log K of the compound.
The subject of series [8] is Rattus norvegicus. Nature of the series: Antithrombotic activity in Wistar rat assessed as dry thrombus weight at […], iv. The series is classed as functional.
The subject of series [9] is Rattus norvegicus. Nature of the series: Antithrombotic activity in Wistar rat assessed as wet thrombus weight at […], iv. The class given is functional.
Series [10] deals with Plasma. Put plainly: Inhibition of PAF-induced platelet aggregation in pig platelet rich plasma. The series is classed as functional, cell-free. To be noted: Sus scrofa. Summed up:
(§2)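 Pig blood anticoagulated with 0.38% sodium citrate (final). PRP taken at 100 g for 10 min, PPP at 1,500 g for 10 min, platelets adjusted to 2 × 10⁸/ml with autologous PPP. Compound in NS (1–0.01 μmol/L final) added to 0.5 ml PRP. Aggregation induced with PAF (10^-7 mol/L final) or ADP (10^-5 mol/L final), followed turbidimetrically at 37 °C for 5 min. Peak height (Am%) compared with NS control; IC50 derived.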

Series [11] deals with Plasma. Nature of the series: Inhibition of ADP-induced platelet aggregation in pig platelet rich plasma. The series is classed as functional, cell-free. The conditions noted are these: Sus scrofa. Summed up: as §2
The subject of series [12] is Rattus norvegicus. Nature of the series: Antithrombotic activity in Wistar rat assessed as dry thrombus weight at 0.5 umol/kg, po. The class given is functional. Summed up:
(§3)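 Compound in NS given orally to male Wistar rats (250–300 g), which were then anesthetized with ip pentobarbital sodium (80.0 mg/kg). Thirty min later the carotid artery and jugular vein were exposed. Blood ran 15 min through a polyethylene-tube shunt holding a thread. Wet thrombus weighed, then dry weight recorded after 2 weeks in a desiccator.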

Series [13] has as its system Rattus norvegicus. Put plainly: Antithrombotic activity in Wistar rat assessed as wet thrombus weight at 0.5 umol/kg, po. The series is classed as functional. The procedure, abridged:
as §3

The results in this text go back to ChEMBL document CHEMBL1143743, “A new class of anti-thrombosis hexahydropyrazino-[1',2':1,6]pyrido-[3,4-b]-indole-1,4-dions: design, synthesis, logK determination, and QSAR analysis” (Bioorg Med Chem, 2007).

`N=C(N)NCCC[C@@H]1NC(=O)[C@@H]2Cc3c([nH]c4ccccc34)CN2C1=O`: the Activity in [1] turned out to be 1.22 mg; in [2], 15.71 mg; in series [3] it was 8.62 mg; in series [4], 2.45 mg; in series [5], 14.52 mg; in series [6], 2.27 mg. The “log K” value in [7] is -0.58.
On to `CC(=O)Oc1ccccc1C(=O)O` [ASPIRIN], for which the results for the Activity in series [8] and in [9] were 2.4 mg and 7.56 mg, respectively.
Take `O=C(O)CC[C@@H]1NC(=O)[C@@H]2Cc3c([nH]c4ccccc34)CN2C1=O`: the figures for the Activity in series [1] and in series [3] were 3.31 mg and 10.42 mg, respectively. The “log K” value in series [7] came to 0.21.
The term IC50 denotes the concentration needed to halve the response being measured. Lower therefore signals greater potency in that assay. Take `CC(C)[C@@H]1NC(=O)[C@@H]2Cc3c([nH]c4ccccc34)CN2C1=O`: the Activity in [1] amounted to 1.2 mg; in series [2] it was 16.88 mg; in [3], 8.19 mg; in series [4], 2.64 mg; in series [5], 14.79 mg; in series [6] it was 2.31 mg. Besides, the IC50 worked out at 294 nM in series [10] and 112 nM in series [11]. For the same molecule, in series [7], the “log K” value was found to be 0.97.
With `CC(O)[C@@H]1NC(=O)[C@@H]2Cc3c([nH]c4ccccc34)CN2C1=O` (stereo partly drawn), the Activity turned out to be 3.65 mg in series [1] and 11.49 mg in [3]. Further, the “log K” value in [7] is on record as -0.14.
The like results for `O=C1N[C@@H](CO)C(=O)N2Cc3[nH]c4ccccc4c3C[C@@H]12` were, in that order, 2.98 mg, 9.44 mg and -0.16.
Take `NC(=O)CC[C@@H]1NC(=O)[C@@H]2Cc3c([nH]c4ccccc34)CN2C1=O`: the Activity came out at 3.52 mg in series [1] and 11.1 mg in [3]. For the same molecule, the “log K” value in series [7] amounted to 0.28.
For the molecule `NCCCC[C@@H]1NC(=O)[C@@H]2Cc3c([nH]c4ccccc34)CN2C1=O`, the Activity in [1] was 4.06 mg; in series [12] it was 3.73 mg; in series [3], 12.78 mg; in series [13] it was 11.75 mg. In series [7], the “log K” value is -0.26.
Regarding `NC(=O)C[C@@H]1NC(=O)[C@@H]2Cc3c([nH]c4ccccc34)CN2C1=O`, the Activity in series [1] turned out to be 3.03 mg; in series [3], 9.54 mg. For the same molecule, the “log K” value in [7] amounted to 0.21.
On the same counts, the results for `O=C1NC(CS)C(=O)N2Cc3[nH]c4ccccc4c3C[C@@H]12` (single isomer, unassigned) are 2.88 mg, 9.06 mg and 0.71.
The like results for `C[C@@H]1NC(=O)[C@@H]2Cc3c([nH]c4ccccc34)CN2C1=O` were, in that order, 3.83 mg, 12.05 mg and 0.47.
On the same counts, the results for `CCC(C)[C@@H]1NC(=O)[C@@H]2Cc3c([nH]c4ccccc34)CN2C1=O` (stereo partly drawn) are 3.95 mg, 12.45 mg and 1.26.
`CSCC[C@@H]1NC(=O)[C@@H]2Cc3c([nH]c4ccccc34)CN2C1=O`: the values for the Activity in series [1] and in series [3] were 3.28 mg and 10.41 mg, respectively. For the same molecule, the “log K” value in series [7] worked out at 0.97.
The like results for `CC(C)C[C@@H]1NC(=O)[C@@H]2Cc3c([nH]c4ccccc34)CN2C1=O` were, in that order, 3.3 mg, 10.4 mg and 1.32.
Turning to `O=C(O)C[C@@H]1NC(=O)[C@@H]2Cc3c([nH]c4ccccc34)CN2C1=O`, the Activity in series [1] is recorded as 3.89 mg; in [12], 3.94 mg; in series [3], 12.26 mg; in series [13] it was 12.42 mg. Further, the “log K” value in series [7] is listed as 0.15.
In the case of `O=C1N[C@@H](Cc2ccc(O)cc2)C(=O)N2Cc3[nH]c4ccccc4c3C[C@@H]12`, the results for the Activity in series [1] and in series [3] were 3.3 mg and 10.49 mg, respectively. For the same molecule, the “log K” value in series [7] worked out at 0.01.
With `O=C1N[C@@H](Cc2ccccc2)C(=O)N2Cc3[nH]c4ccccc4c3C[C@@H]12`, the Activity in series [1] was 1.33 mg; in [2], 15.3 mg; in series [3], 8.58 mg; in series [4] it was 2.39 mg; in series [5] it was 13.3 mg; in [6] it was 2.08 mg. Also, the “log K” value in series [7] came out at 1.05.
With `O=C1NCC(=O)N2Cc3[nH]c4ccccc4c3C[C@@H]12`, the Activity in [1] worked out at 3.39 mg; in series [12], 3.67 mg; in series [3], 10.68 mg; in [13], 11.57 mg. In addition, the “log K” value in series [7] is on record as 0.19.
